Assays:
CHO [1] = test: Selectivity ratio of Ki for human adenosine A2A receptor expressed in CHO cells to Ki for human adenosine A3 receptor expressed in CHO cells; format: cell-based
[2] = molecular target: Adenosine receptors; A1 & A3 (Homo sapiens) (UniProt P30542+P0DMS8); test: Selectivity ratio of Ki for human adenosine A1 receptor expressed in CHO cells to Ki for human adenosine A3 receptor expressed in CHO cells; format: cell-based
Adenosine receptor A2a = Adenosine receptor A2a (Homo sapiens, UniProt P29274); test: Displacement of [3H]NECA from human adenosine A2A receptor expressed in CHO cells; format: cell-based
Adenosine receptor A1 = molecular target: T1, Adenosine receptor A1 (Homo sapiens, UniProt P30542); test: Displacement of [3H]CCPA from human adenosine A1 receptor expressed in CHO cells; format: cell-based
T1 sequence (P30542 whole entry): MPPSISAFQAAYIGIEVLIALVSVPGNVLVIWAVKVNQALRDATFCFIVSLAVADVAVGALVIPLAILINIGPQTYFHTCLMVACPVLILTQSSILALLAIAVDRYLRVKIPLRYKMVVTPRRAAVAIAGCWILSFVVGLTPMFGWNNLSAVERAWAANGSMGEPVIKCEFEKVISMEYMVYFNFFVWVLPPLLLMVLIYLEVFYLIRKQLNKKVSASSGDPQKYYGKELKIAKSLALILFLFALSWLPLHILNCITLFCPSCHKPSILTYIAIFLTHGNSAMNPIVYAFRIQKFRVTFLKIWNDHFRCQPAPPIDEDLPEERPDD
Procedure, shortened: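 Stably transfected CHO cells were homogenised and spun at 1000g to remove nuclei and fragments. Membranes were then pelleted at 100 000g, resuspended in binding buffer, frozen in liquid nitrogen and stored. Radioligand was [³H]CCPA, with nonspecific binding defined by 1 mM theophylline.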

Adenosine receptor A3 = molecular target: T2, Adenosine receptor A3 (Homo sapiens, UniProt P0DMS8); test: Displacement of [3H]NECA from human adenosine A3 receptor expressed in CHO cells; format: cell-based
T2 sequence (P0DMS8 whole entry): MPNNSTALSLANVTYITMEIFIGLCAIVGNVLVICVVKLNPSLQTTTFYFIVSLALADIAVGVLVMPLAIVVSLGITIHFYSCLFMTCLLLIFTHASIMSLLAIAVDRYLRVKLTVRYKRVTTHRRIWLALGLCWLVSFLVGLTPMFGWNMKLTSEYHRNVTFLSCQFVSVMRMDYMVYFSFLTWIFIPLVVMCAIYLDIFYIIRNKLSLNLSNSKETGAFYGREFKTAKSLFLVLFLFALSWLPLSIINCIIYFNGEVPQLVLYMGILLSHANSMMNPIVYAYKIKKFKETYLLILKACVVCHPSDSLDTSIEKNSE
Procedure, shortened: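 Radioligand [³H]NECA was used on membranes from stably transfected CHO cells, prepared by a 1000g clearing spin then pelleting at 100 000g. Pellets were resuspended in binding buffer, frozen in liquid nitrogen and stored. Nonspecific binding was defined with 100 μM R-PIA.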

Adenosine receptor A2b = molecular target: T3, Adenosine receptor A2b (Homo sapiens, UniProt P29275); test: Antagonist activity at human adenosine A2B receptor expressed in CHO cells assessed as inhibition of NECA-stimulated adenylyl cyclase activity; format: functional, cell-based
T3 sequence (P29275 whole entry): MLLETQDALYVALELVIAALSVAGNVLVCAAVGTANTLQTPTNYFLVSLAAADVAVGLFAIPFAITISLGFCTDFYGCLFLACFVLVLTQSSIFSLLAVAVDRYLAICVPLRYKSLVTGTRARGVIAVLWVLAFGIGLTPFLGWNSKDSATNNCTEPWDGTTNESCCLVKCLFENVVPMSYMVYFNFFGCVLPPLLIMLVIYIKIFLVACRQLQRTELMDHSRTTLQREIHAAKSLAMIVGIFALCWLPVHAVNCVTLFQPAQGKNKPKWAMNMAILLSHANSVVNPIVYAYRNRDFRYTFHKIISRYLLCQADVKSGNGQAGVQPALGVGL
Procedure, shortened: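 Membranes from stably transfected CHO cells, made with a single high-speed centrifugation of the homogenate. Incubated 20 min with about 150 000 cpm [α-³²P]ATP, in a mixture without EGTA and NaCl. IC50 for concentration-dependent inhibition of NECA-stimulated adenylyl cyclase was fitted with the Hill equation and converted to Ki by Cheng–Prusoff.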

CHO [3] = test: Selectivity ratio of Ki for human adenosine A1 receptor expressed in CHO cells to Ki for human adenosine A2A receptor expressed in CHO cells; format: cell-based

Chain of Adenosine receptor A2a (P29274 whole entry): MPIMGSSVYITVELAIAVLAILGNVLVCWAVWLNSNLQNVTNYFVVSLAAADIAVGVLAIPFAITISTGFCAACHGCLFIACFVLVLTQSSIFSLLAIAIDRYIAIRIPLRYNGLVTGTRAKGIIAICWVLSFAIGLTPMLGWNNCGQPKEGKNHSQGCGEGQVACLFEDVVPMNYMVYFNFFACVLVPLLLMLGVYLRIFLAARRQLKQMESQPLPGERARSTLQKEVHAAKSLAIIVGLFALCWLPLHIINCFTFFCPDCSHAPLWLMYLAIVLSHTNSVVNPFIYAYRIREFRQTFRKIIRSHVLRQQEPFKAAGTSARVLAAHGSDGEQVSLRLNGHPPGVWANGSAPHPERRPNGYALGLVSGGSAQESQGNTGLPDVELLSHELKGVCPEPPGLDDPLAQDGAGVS

Ratio Ki [2] | Ki (Adenosine receptor A2a) [nM] | Ki (Adenosine receptor A1) [nM] | Ki (Adenosine receptor A3) [nM] | Ki (Adenosine receptor A2b) [nM] | SMILES | Ratio Ki (CHO [1]) | Ratio Ki (CHO [3])
> 23.7 | 773 | > 100000 | 4220 | > 30000 | O=C(Nc1ncc(C(=O)NCCc2ccccc2)c2nc(-c3ccco3)nn12)NC1CCCCC1 | 0.18 | > 129
2.81 | 385 | 943 | 336 | > 30000 | CCOC(=O)c1cnc(NC(c2ccccc2)c2ccccc2)n2nc(-c3ccco3)nc12 | 1.14 | 2.45
29.3 | 215 | 1150 | 39.3 | > 10000 | CCCCC(CC)CNc1ncc(C(=O)OCC)c2nc(-c3ccco3)nn12 (stereo not drawn) | 5.47 | 5.35
5 | 8180 | 8860 | 1770 | > 10000 | CCOC(=O)c1cnc(N2CCCCC2)n2nc(-c3ccco3)nc12 | 4.62 | 1.08
1.87 | 44.4 | 45.6 | 24.4 | 7150 | CCOC(=O)c1cnc(NCC(C)C)n2nc(-c3ccco3)nc12 | 1.82 | 1.03
0.11 | 33800 | 1780 | 16400 | > 10000 | CCCCC(CC)CNc1ncc(C(=O)O)c2nc(-c3ccco3)nn12 (stereo not drawn) | 2.06 | 0.05
0.21 | 37300 | 3790 | 17700 | > 10000 | O=C(O)c1cnc(NC2CCCC2)n2nc(-c3ccco3)nc12 | 2.11 | 0.1
0.27 | 51.4 | 365 | 1350 | > 30000 | O=C(Nc1ccccc1)Nc1ncc(C(=O)NCCc2ccccc2)c2nc(-c3ccco3)nn12 | 0.04 | 7.1
1.02 | 187 | 890 | 875 | > 30000 | CCOC(=O)c1cnc(NCc2ccc(-c3ccccc3)cc2)n2nc(-c3ccco3)nc12 | 0.21 | 4.76
1.18 | > 100000 | 2450 | 2070 | > 30000 | O=C(O)c1cnc(NC(c2ccccc2)c2ccccc2)n2nc(-c3ccco3)nc12 | > 48 | < 0.02
> 7.14 | 6390 | > 100000 | 14000 | > 30000 | O=C(O)c1cnc(NCc2ccc(F)cc2)n2nc(-c3ccco3)nc12 | 0.46 | > 15.6
2.17 | 9500 | 5720 | 2640 | > 30000 | CCOC(=O)c1cnc(SC)n2nc(-c3ccco3)nc12 | 3.6 | 0.6
0.26 | 7660 | 4490 | 17500 | > 10000 | CC(C)Nc1ncc(C(=O)O)c2nc(-c3ccco3)nn12 | 0.44 | 0.59
15.2 | 73.2 | 866 | 56.8 | 1630 | CCOC(=O)c1cnc(NCc2ccc(Cl)cc2)n2nc(-c3ccco3)nc12 | 1.29 | 11.8
0.78 | 3.32 | 185 | 238 | 1110 | CCOC(=O)c1cnc(N)n2nc(-c3ccco3)nc12 | 0.01 | 55.7
0.39 | 26900 | 10400 | 26300 | > 10000 | CCCCCNc1ncc(C(=O)O)c2nc(-c3ccco3)nn12 | 1.02 | 0.39
> 11.5 | 17600 | > 100000 | 8700 | > 10000 | CCOC(=O)c1cnc(N2CCOCC2)n2nc(-c3ccco3)nc12 | 2.02 | > 5.68
1.52 | 25.8 | 428 | 282 | 2490 | CNC(=O)c1cnc(NCc2ccc(OC)c(OC)c2)n2nc(-c3ccco3)nc12 | 0.09 | 16.6
0.98 | 43.4 | 34.4 | 35 | 4620 | CCOC(=O)c1cnc(NC2CCCC2)n2nc(-c3ccco3)nc12 | 1.24 | 0.79
4.23 | 103 | 40 | 9.46 | 10000 | CCOC(=O)c1cnc(NC(C)C)n2nc(-c3ccco3)nc12 | 10.9 | 0.39
6.73 | 596 | 1110 | 165 | > 10000 | O=C(O)c1cnc(NC2CC2)n2nc(-c3ccco3)nc12 | 3.61 | 1.86
> 38.6 | 42700 | > 100000 | 2590 | > 30000 | CCOC(=O)c1cnc(NC(=O)Cc2ccccc2)n2nc(-c3ccco3)nc12 | 16.5 | > 2.34
4.92 | 209 | 1590 | 323 | 2040 | CCOC(=O)c1cnc(NCc2ccc(C(F)(F)F)cc2)n2nc(-c3ccco3)nc12 | 0.65 | 7.61
5.47 | 210 | 6510 | 1190 | > 10000 | CCOC(=O)c1cnc(NOC)n2nc(-c3ccco3)nc12 | 0.18 | 31
49.1 | 50.3 | 162 | 3.3 | 3060 | CCNc1ncc(C(=O)OCC)c2nc(-c3ccco3)nn12 | 15.2 | 3.22
> 1.68 | 24700 | > 100000 | 59400 | > 30000 | O=C(Nc1ncc(C(=O)O)c2nc(-c3ccco3)nn12)NC1CCCCC1 | 0.42 | > 4.05
1.08 | 58.9 | 141 | 131 | > 10000 | CCOC(=O)c1cnc(NC2CCCCC2)n2nc(-c3ccco3)nc12 | 0.45 | 2.39
0.17 | 33900 | 2740 | 15800 | > 10000 | O=C(O)c1cnc(NCC2CCCCC2)n2nc(-c3ccco3)nc12 | 2.14 | 0.08
6.38 | 37.4 | 60.7 | 9.52 | 2260 | CCOC(=O)c1cnc(NC2CC2)n2nc(-c3ccco3)nc12 | 3.93 | 1.62

Source: ChEMBL document CHEMBL3351655, “Scaffold decoration at positions 5 and 8 of 1,2,4-triazolo[1,5-c]pyrimidines to explore the antagonist profiling on adenosine receptors: a preliminary structure-activity relationship study” (J Med Chem, 2014)
